# From ChEMBL document CHEMBL5357028, “Acetogenins from the Stem of Uvaria rufa and Their Cytotoxic Activity” (J Nat Prod, 2024)
# Structures can show the parent of a compound that is named as a salt. Calls of active or inactive are those of the source. The calls are words filed in the database; no cut-off is given here.
# Experiments:
# CWR22R = experiment: Cytotoxicity against human 22Rv1 cells assessed as reduction in cell viability measured after 72 hrs by MTT assay; assay type: functional, cell-based; details: 22Rv1, 72 h
# In short: (§1)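 Cells grown at 37°C, 5% CO₂ (22Rv1 in RPMI 1640, HCT 116 in McCoy's; 10% FBS, penicillin/streptomycin). Trypsinized, 5000 cells/well seeded, 24 h attachment. DMSO stocks diluted in medium to final 100, 20, 4, 0.8, 0.16 and 0.032 μM; 0.5% DMSO vehicle control. After 72 h, MTT 0.5 mg/mL final for 3 h; formazan dissolved in DMSO, A570. Viability relative to DMSO control; duplicates, three independent experiments; IC50 calculated.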
# HCT-116 = experiment: Cytotoxicity against human HCT-116 cells assessed as reduction in cell viability measured after 72 hrs by MTT assay; assay type: functional, cell-based; details: HCT-116, 72 h; in short: as §1
# MDA-MB-435 = experiment: Cytotoxicity against human MDAMB-435 cells assessed as reduction in cell viability measured after 72 hrs by MTS assay; assay type: functional, cell-based; details: MDA-MB-435, 72 h
# In short: (§2)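 Cells exposed to test substance for 72 h. Viability read by MTS-based absorbance assay (CellTiter 96 AQueous One Solution) relative to DMSO solvent control. Paclitaxel served as positive control.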
# OVCAR-3 = experiment: Cytotoxicity against human OVCAR-3 cells assessed as reduction in cell viability measured after 72 hrs by MTS assay; assay type: functional, cell-based; details: OVCAR-3, 72 h; in short: as §2
# [1] = test system: Mycobacterium tuberculosis; experiment: Antitubercular activity against Mycobacterium tuberculosis H37Rv assessed as inhibition of bacterial growth upto 100 ug/ml; assay type: functional, organism-based; details: dose <= 100.0 µg/ml
SMILES,IC50 (CWR22R),IC50 (HCT-116),IC50 (MDA-MB-435),IC50 (OVCAR-3),Activity [1]
CC[C@]1(O)C[C@@H]2CN(CCc3c([nH]c4ccccc34)[C@@](C(=O)OC)(c3cc4c(cc3OC)N(C)[C@H]3[C@@](O)(C(=O)OC)[C@H](OC(C)=O)[C@]5(CC)C=CCN6CC[C@]43[C@@H]65)C2)C1 [VINBLASTINE SULFATE],0.001 µM,0.001 µM,–,–,–
CCCCCC[C@H](O)CCC[C@H](O)[C@H]1CC[C@H]([C@H]2CC[C@H]([C@H](O)CCCCCCCCC[C@@H](O)CCC3=C[C@H](C)OC3=O)O2)O1,8.2 µM,1.8 µM,4.4 µM,4.5 µM,–
CCCCCCCCCC[C@H](O)[C@H]1CC[C@H]([C@H]2CC[C@H]([C@H](O)CCCCCCCCCCCCC3=C[C@H](C)OC3=O)O2)O1 [BULLANIN],16.5 µM,29.1 µM,5.3 µM,> 10 µM,–
CCCCCCCCCC[C@H](O)[C@H]1CC[C@H]([C@H]2CC[C@H]([C@H](O)CCCCCCCC[C@H](O)[C@H](O)CCC3=C[C@H](C)OC3=O)O2)O1,8.3 µM,15 µM,4.6 µM,> 10 µM,–
COc1cc([C@@H]2c3cc4c(cc3[C@@H](O[C@@H]3O[C@@H]5CO[C@@H](C)O[C@H]5[C@H](O)[C@H]3O)[C@H]3COC(=O)[C@H]23)OCO4)cc(OC)c1O [ETOPOSIDE],2.3 µM,1.8 µM,–,–,–
CCCCCCCCCC[C@@H](O)[C@H]1CC[C@H]([C@H]2CC[C@H]([C@H](O)CCCCCCCCCCCCC3=C[C@H](C)OC3=O)O2)O1 [ISODESAACETYLUVARICIN],7.8 µM,2.8 µM,4.1 µM,> 10 µM,–
CCCCCC[C@H](O)CCC[C@H](O)[C@H]1CC[C@H]([C@H]2CC[C@H]([C@H](O)CCCCCCCCCCCCC3=C[C@H](C)OC3=O)O2)O1 [SQUAMOCIN],6.4 µM,1.2 µM,4.6 µM,4.5 µM,–
CCCCCCCCCC[C@@H](O)[C@H]1CC[C@H]([C@H]2CC[C@H]([C@H](O)CCCCCCCCC[C@H](O)CCC3=C[C@H](C)OC3=O)O2)O1 [UVARIGRANDIN A],7 µM,5.5 µM,4.1 µM,4.6 µM,–
CCCCCCCCCC[C@@H](O)[C@H]1CC[C@H]([C@H]2CC[C@H]([C@H](O)CCCCCCCC[C@H](O)[C@H](O)CCC3=C[C@H](C)OC3=O)O2)O1,5.5 µM,2.7 µM,4.4 µM,3.7 µM,–
CC(=O)O[C@H]1C(=O)[C@@]2(C)[C@H]([C@H](OC(=O)c3ccccc3)[C@]3(O)C[C@H](OC(=O)[C@H](O)[C@@H](NC(=O)c4ccccc4)c4ccccc4)C(C)=C1C3(C)C)[C@]1(OC(C)=O)CO[C@@H]1C[C@@H]2O [PACLITAXEL],–,–,0.0026 µM,0.0056 µM,–
CCCCCC[C@H](O)CCC[C@H](O)[C@H]1CC[C@H]([C@H]2CC[C@H]([C@H](O)CCCCCCCCCCCCCCC3=C[C@H](C)OC3=O)O2)O1,5.6 µM,1.2 µM,4.5 µM,4.4 µM,–
CCCCCCCCCC[C@@H](O)[C@H]1CC[C@H]([C@H]2CC[C@H]([C@H](O)CCCCCCCCC[C@@H](O)CCC3=C[C@H](C)OC3=O)O2)O1,17.5 µM,9.2 µM,4.6 µM,3.5 µM,inactive
CCCCCCCCCC[C@H](O)[C@H]1CC[C@H]([C@H]2CC[C@H]([C@H](O)CCCCCCCC[C@H](O)CCCC3=C[C@H](C)OC3=O)O2)O1,12.5 µM,10 µM,–,–,–
